Measured values published in ChEMBL document CHEMBL1144318, “Tryptamine-based human beta3-adrenergic receptor agonists. Part 3: improved oral bioavailability via modification of the sulfonamide moiety” (Bioorg Med Chem Lett, 2005).

Key:
[1] = target: T1, Beta-2 adrenergic receptor (Homo sapiens, UniProt P07550); experiment: Agonistic activity was assessed by measuring cAMP accumulation in CHO cells expressing human beta-2 adrenergic receptor; format: functional, cell-based
[2] = target: T2, Beta-3 adrenergic receptor (Homo sapiens, UniProt P13945); experiment: Agonistic activity was assessed by measuring cAMP accumulation in CHO cells expressing human beta-3 adrenergic receptor; format: functional, cell-based
Target sequence in this assay (P13945 whole entry): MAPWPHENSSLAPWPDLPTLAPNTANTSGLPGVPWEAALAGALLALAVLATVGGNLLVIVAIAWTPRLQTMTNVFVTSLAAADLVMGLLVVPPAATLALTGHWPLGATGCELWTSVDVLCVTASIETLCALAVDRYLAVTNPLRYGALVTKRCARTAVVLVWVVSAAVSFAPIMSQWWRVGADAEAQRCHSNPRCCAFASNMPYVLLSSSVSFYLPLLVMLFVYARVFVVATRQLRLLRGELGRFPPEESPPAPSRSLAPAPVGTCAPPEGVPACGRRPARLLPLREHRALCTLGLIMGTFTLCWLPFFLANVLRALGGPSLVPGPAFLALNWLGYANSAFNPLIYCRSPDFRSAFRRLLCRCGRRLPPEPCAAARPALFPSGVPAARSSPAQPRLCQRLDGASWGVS

[3] = target: T2, Beta-3 adrenergic receptor; experiment: Intrinsic activity against human beta-3 adrenergic receptor IA) as a percentage of maximal stimulation with isoproterenol; format: functional
Summary of the method: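 In CHO cells expressing low-density human β3-AR (13,000 receptors/cell), cAMP accumulation was measured. Intrinsic activity is expressed as a percentage of the maximal stimulation produced by isoproterenol.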
Target sequence in this assay (P13945 whole entry, looked up): as the sequence (P13945 whole entry) above

[4] = target: Beta-1 adrenergic receptor (Homo sapiens, UniProt P08588); experiment: Agonistic activity was assessed by measuring cAMP accumulation in CHO cells expressing human beta-1 adrenergic receptor; format: functional, cell-based
[5] = target: T1, Beta-2 adrenergic receptor; experiment: Effective concentration against human beta-2 adrenergic receptor; format: functional
Caco-2 [6] = experiment: Permeability of compounds was determined in Caco-2 cell monolayer permeability assay; (high); format: functional, cell-based; settings: Homo sapiens
Caco-2 [7] = experiment: Permeability of compounds was determined in Caco-2 cell monolayer permeability assay; (moderate); format: functional, cell-based; settings: Homo sapiens

T1 sequence (P07550 whole entry): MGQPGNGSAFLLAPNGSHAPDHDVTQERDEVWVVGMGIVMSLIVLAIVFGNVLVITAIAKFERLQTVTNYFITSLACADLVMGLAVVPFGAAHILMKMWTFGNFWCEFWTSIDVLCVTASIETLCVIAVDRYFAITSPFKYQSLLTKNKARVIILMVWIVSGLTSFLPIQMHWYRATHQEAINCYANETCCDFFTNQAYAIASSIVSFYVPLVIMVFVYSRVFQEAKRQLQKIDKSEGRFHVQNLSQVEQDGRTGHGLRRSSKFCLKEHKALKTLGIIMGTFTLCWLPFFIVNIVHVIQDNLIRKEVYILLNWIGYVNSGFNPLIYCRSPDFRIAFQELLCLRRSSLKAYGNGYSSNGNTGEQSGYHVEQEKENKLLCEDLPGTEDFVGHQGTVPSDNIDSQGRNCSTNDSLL
Sequence of Beta-1 adrenergic receptor (P08588 whole entry): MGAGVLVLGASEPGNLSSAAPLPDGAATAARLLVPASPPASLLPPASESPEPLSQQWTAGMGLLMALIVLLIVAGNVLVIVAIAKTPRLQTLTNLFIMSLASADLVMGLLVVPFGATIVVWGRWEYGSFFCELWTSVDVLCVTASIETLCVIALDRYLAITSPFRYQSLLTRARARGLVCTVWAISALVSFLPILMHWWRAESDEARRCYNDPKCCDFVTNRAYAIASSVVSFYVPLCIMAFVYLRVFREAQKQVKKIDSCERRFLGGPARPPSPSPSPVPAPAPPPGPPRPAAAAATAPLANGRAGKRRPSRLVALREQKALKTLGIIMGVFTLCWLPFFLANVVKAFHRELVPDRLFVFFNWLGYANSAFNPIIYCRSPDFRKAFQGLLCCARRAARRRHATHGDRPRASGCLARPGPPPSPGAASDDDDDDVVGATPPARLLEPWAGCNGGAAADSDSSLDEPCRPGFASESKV

| Compound | EC50 [1] [nM] | EC50 [2] [nM] | IA50 [3] [%] | EC50 [4] [nM] | EC50 [5] [nM] | Permeability (Papp* 10E6 cm/s) (Caco-2 [6]) | Permeability (Papp* 10E6 cm/s) (Caco-2 [7]) |
| --- | --- | --- | --- | --- | --- | --- | --- |
| C[C@H](Cc1c[nH]c2c(OS(C)(=O)=O)cccc12)NC[C@H](O)c1cccc(NC/C=C/c2ccccc2)c1 | 13 | 1 | 97 | – | – | – | – |
| C/C=C/CNc1cccc([C@@H](O)CN[C@H](C)Cc2c[nH]c3c(OS(C)(=O)=O)cccc23)c1 | 10 | 1.2 | 102 | 170 | – | – | – |
| CC#CCNc1cccc([C@@H](O)CN[C@H](C)Cc2c[nH]c3c(OS(C)(=O)=O)cccc23)c1 | 18 | 6.5 | 90 | – | – | – | – |
| C[C@H](Cc1c[nH]c2c(OS(C)(=O)=O)cccc12)NC[C@H](O)c1cccc(NS(=O)(=O)c2ccccc2)c1 | – | 0.54 | 90 | 13 | 19 | – | – |
| CC(C)=CCNc1cccc([C@@H](O)CN[C@H](C)Cc2c[nH]c3c(OS(C)(=O)=O)cccc23)c1 | 36 | 36 | 79 | 160 | – | – | – |
| C=CCNc1cccc([C@@H](O)CN[C@H](C)Cc2c[nH]c3c(OS(C)(=O)=O)cccc23)c1 | 2.2 | 3.2 | 110 | – | – | – | – |
| C[C@H](Cc1c[nH]c2c(OS(C)(=O)=O)cccc12)NC[C@H](O)c1cccc(NCc2ccccc2)c1 | 16 | 11 | 87 | – | – | 9 | – |
| C[C@H](Cc1c[nH]c2c(OS(C)(=O)=O)cccc12)NC[C@H](O)c1cccc(OS(=O)(=O)c2ccccc2)c1 | – | 32 | 60 | – | – | 7 | – |
| CC/C=C/CNc1cccc([C@@H](O)CN[C@H](C)Cc2c[nH]c3c(OS(C)(=O)=O)cccc23)c1 | 11 | 9 | 101 | – | – | – | – |
| C#CCNc1cccc([C@@H](O)CN[C@H](C)Cc2c[nH]c3c(OS(C)(=O)=O)cccc23)c1 | 9.6 | 10 | 102 | 45 | – | – | – |
| C[C@H](Cc1c[nH]c2c(OS(C)(=O)=O)cccc12)NC[C@H](O)c1cccc(NC(=O)c2ccccc2)c1 | 69 | 160 | 96 | 120 | – | – | 0.9 |
| C[C@H](Cc1c[nH]c2c(OS(C)(=O)=O)cccc12)NC[C@H](O)c1cccc(OCc2ccccc2)c1 | 46 | 15 | 90 | – | – | 6.7 | – |
| C[C@H](Cc1c[nH]c2c(OS(C)(=O)=O)cccc12)NC[C@H](O)c1cccc(N(C)S(=O)(=O)c2ccccc2)c1 | – | 52 | 38 | – | – | 4.7 | – |
| C[C@H](Cc1c[nH]c2c(OS(C)(=O)=O)cccc12)NC[C@H](O)c1cccc(NCc2ccc3ccccc3c2)c1 | – | 2.9 | 107 | – | – | – | – |
| C=C(C)CNc1cccc([C@@H](O)CN[C@H](C)Cc2c[nH]c3c(OS(C)(=O)=O)cccc23)c1 | 1.5 | 17 | 114 | – | – | – | – |
| C[C@H](Cc1c[nH]c2c(OS(C)(=O)=O)cccc12)NC[C@H](O)c1cccc(CS(=O)(=O)c2ccccc2)c1 | – | 100 | 54 | – | – | – | 0.9 |
